# In the library only some 12% were active in any assay of this set; here they are far more common.
# L major viab: Leishmania major promastigote growth inhibition; AID 1063; 200,000 compounds, 9% hits; inhibition, % at 10 µM; Leishmania major promastigotes, resazurin fluorescence viability; in the data active = inhibition above about 50%;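 also: promastigotes grown with compound for 44 hours at 28 °C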
# ROMK mod: modulates human ROMK potassium channel activity. P48048. Tet-inducible ROMK, thallium flux fluorescence; actives lie on both sides. B-score at 10 µM. 130,000 compounds, 2% hits;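 active = signal ratio slope over the read window, or its plate-corrected B-score, at least 3 SD from the plate mean, either direction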;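 also: B-score of the F/F0 ratio slope over 7 to 12 s after thallium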
# KCC2 mod: modulators of human KCC2 chloride dependent transport. Q9H2X9. KCC2 cells, thallium flux FluoZin-2 fluorescence. B-score of Tl+ flux slope (higher = more flux/activation; lower = inhibition) at 10 µM. 190,000 compounds, 2.2% hits. AID 1456;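 active = thallium flux slope and its plate-corrected score both differing from the plate sample mean at a set confidence after two filtering rounds, in either direction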;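 also: slope of fluorescence scaled to starting intensity during 10 to 20 s after thallium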
# Target sequence (Q9H2X9 whole entry, looked up): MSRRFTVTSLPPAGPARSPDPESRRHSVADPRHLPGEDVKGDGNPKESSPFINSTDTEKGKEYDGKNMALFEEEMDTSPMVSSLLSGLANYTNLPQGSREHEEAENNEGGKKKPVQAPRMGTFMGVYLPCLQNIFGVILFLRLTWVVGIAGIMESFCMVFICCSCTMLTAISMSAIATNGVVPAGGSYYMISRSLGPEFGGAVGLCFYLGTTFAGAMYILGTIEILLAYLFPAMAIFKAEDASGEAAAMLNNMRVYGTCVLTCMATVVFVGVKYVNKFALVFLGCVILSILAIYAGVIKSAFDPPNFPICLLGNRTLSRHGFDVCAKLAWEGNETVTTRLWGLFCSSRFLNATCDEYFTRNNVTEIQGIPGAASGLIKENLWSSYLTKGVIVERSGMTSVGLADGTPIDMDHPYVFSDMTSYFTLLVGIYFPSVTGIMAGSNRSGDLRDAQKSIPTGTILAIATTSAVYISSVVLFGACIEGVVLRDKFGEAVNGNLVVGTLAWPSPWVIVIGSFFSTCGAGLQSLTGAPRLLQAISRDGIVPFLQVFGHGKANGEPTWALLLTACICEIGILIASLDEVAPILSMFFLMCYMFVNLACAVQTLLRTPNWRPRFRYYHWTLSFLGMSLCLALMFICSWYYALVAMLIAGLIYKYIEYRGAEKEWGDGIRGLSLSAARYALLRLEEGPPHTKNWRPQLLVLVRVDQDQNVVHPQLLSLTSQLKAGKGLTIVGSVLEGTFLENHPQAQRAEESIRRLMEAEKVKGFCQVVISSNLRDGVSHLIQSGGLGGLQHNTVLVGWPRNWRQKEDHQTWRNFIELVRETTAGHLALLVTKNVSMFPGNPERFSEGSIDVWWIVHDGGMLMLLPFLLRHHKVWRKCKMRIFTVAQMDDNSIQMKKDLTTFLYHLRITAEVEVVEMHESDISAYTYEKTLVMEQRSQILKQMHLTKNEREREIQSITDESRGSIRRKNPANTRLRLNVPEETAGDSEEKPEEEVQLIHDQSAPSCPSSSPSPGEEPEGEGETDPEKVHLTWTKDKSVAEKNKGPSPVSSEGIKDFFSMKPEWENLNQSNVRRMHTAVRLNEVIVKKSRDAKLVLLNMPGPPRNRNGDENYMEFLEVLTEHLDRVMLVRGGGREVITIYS
# Diaphorase act: activates diaphorase or chemically reduces, flagging diaphorase assay artifacts | Diaphorase/resazurin coupled assay, resorufin fluorescence, 16 min; hits give high values; 1 = vehicle wells, 0 = NADH-free wells | activation factor at 20 µM | 190,000 compounds, 0.005% hits | AID 1229;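 active = diaphorase activity raised at least twofold by the compound at 20 µM; inactive = activation factor below 2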
#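 Test system: Clostridium kluyveri diaphorase, purified enzyme; input: enzyme 0.07 U/mL final; buffer or medium: 50 mM HEPES pH 7.4 with 4.542 mM MgCl2, 0.005% Tween 20; also added: 0.114 mM NADH and 0.1 mM resazurin, final amounts; schedule: 16 min enzyme reaction, ambient temperature; technique: fluorescence of resorufin, 544 nm excitation, 590 nm emission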
# WT yeast gro inh: growth inhibition of WT yeast, mitochondrial fusion screen. inhibition, % at 10 µM. mitochondrial fusion phenotypic screen, WT strain. AID 1362. 190,000 compounds, 2.1% hits; in the data active = inhibition above about 58%; tested in S. cerevisiae
# Diaphorase inh: diaphorase inhibition or chemical oxidation counter-screen. 190,000 compounds, 0.69% hits. diaphorase resazurin-to-resorufin fluorescence, NADH, 16 min; bacterial (C. kluyveri) enzyme, not human. AID 1217. inhibition, % at 20 µM;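 active = primary screen inhibition at 20 µM above a set limit, cut at about 50% in these data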;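 also: plate controls were DMSO with full reaction for no effect and wells lacking NADH for full effect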
#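 Test system: diaphorase enzyme from Clostridium kluyveri; amount: diaphorase at 0.14 U/mL in enzyme working solution; detection: fluorescence of resorufin formed from resazurin, Ex 544/Em 590 nm; times: reaction incubation of 16 min at room temperature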
# Numbers without * were called inactive; / = no result given.
SMILES,L major viab,ROMK mod,KCC2 mod,Diaphorase act,WT yeast gro inh,Diaphorase inh
CC(C)CC(C(=O)Nc1oc(-c2ccco2)c(-c2ccco2)c1C#N)N1C(=O)c2ccccc2C1=O (configuration not stated),-8,1.2,0.016,0.4,-9,56*
CCC(=O)NC(=S)NNC(=O)c1ccccc1[N+](=O)[O-],-1,0.056,-0.87,0.8,-2,17
CCC(C)c1ccc(OCCN2CCCC2)cc1 (configuration not stated),96*,0.19,0.2,0.9,26,6
COC(=O)c1ccc(COC(=O)c2ccc(CO)cc2)o1,65*,-0.43,0.31,1,-14,-2
CCN(CC)S(=O)(=O)c1cccc(C(=O)Nc2nc3cc4c(cc3s2)OCCO4)c1,93*,-1.1,-1.6,0.8,23,22
Cc1ccc(-c2nnn(CC(=O)N(CCN3CCOCC3)C(C(=O)NC(C)(C)C)c3ccc(C)o3)n2)cc1 (configuration not stated),/,0.4,0.28,/,/,/
CCOC(=O)c1c(-c2ccc(C)cc2)csc1NC(=O)C1CCCO1 (configuration not stated),7,-0.88,-1.3,0.9,58*,8
Cc1ccc(S(=O)(=O)N2CCC(C(=O)NCCN3CCCCCC3)CC2)cc1,100*,/,-0.0083,1.1,15,-5
CC(=O)N/C(=C\c1ccc(C)cc1)C(=O)O,-7,0.031,0.19,0.9,3,8
CCOc1ccc(N2CC(C(=O)Nc3cccc(S(=O)(=O)NC4=NCCC4)c3)CC2=O)cc1 (configuration not stated),/,/,1.8,/,/,/
CCC(NC(=O)c1ccccc1NC(=O)c1ccccc1)C(=O)OC (configuration not stated),11,-0.2,-1.7,0.8,77*,19
CCc1ccc(N=CC23c4ccccc4C(c4ccccc42)C2C(=O)N(c4ccc(OC)cc4)C(=O)C23)cc1 (configuration not stated),89*,/,0.065,0.8,21,19
CCCCn1c(=NC(=O)c2ccco2)c(C(=O)OCC)cc2c(=O)n3ccccc3nc21,51*,0.0051,/,1,3,3
N#Cc1ccc(OCC(=O)Nc2ccccc2NS(=O)(=O)c2cccs2)cc1,63*,2.1,-0.075,0.9,-16,12
O=C(CSCCN1C(=O)c2ccccc2C1=O)Nc1ccc2ccccc2c1,-2,/,-1.2,0.8,-8,20
CNC(=S)NC1CC2CCC(C1)N2Cc1ccccc1 (configuration not stated),86*,-0.49,1.7,1,8,3
CCCN(CC(=O)Nc1cccc(Br)c1)CC(=O)Nc1ccc(F)c(F)c1F,7,/,0.049,0.7,69*,26
Cc1cc(N2CCN(c3ccccc3Cl)CC2)n2cc(-c3ccccc3)nc2n1,49,/,-0.42,0.9,74*,10
COc1ccc(OC)c(CC(NC(C)=O)C(=O)NC2CCN(c3cc(C)nc4ncnn34)CC2)c1 (configuration not stated),-6,0.86,0.63,0.9,-16,10
COc1ccc(OC)c(C2C(C(=O)Nc3nc4ccccc4s3)=C(C)NC3=C2C(=O)CCC3)c1 (configuration not stated),98*,/,/,0.9,-10,5
CN(C)CC(O)CN(c1ccccc1)c1ccccc1 (configuration not stated),/,/,0.043,/,/,/
COc1ccccc1NC(=O)c1ccc([N+](=O)[O-])cc1[N+](=O)[O-],85*,-0.67,0.83,0.9,1,6
Cc1ccc(C)c(Cc2c(C)nc(C)[nH]c2=O)c1,-5,-0.11,0.0035,0.8,-7,20
Cc1cccc(N2CCN(C(=O)Cn3cnc4c3c(=O)n(C)c(=O)n4C)CC2)c1C,5,-0.72,0.68,0.9,-1,7
COC(CNC(=O)c1ccc(N2CCc3ccccc32)c([N+](=O)[O-])c1)OC,96*,-1,0.36,0.9,-25,9
SMILES,L major viab,ROMK mod,KCC2 mod,Diaphorase act,WT yeast gro inh,Diaphorase inh
O=C(Cn1cnc2c(cnn2-c2ccc(F)cc2)c1=O)N1CCN(c2ccccc2F)CC1,13,/,-0.95,0.8,-5,18
C=CCn1c2ccccc2c2nnc(SCC(=O)NC(C(=O)OC)C(C)C)nc21 (configuration not stated),10,0.024,/,0.9,31,9
COc1ccccc1N(C)S(=O)(=O)c1ccc(C(=O)NCC(C)C)cc1,93*,-0.27,-0.076,1.1,/,-7
O=C(Nc1ccccc1)c1sccc1Oc1ccc([N+](=O)[O-])cc1F,84*,-0.34,/,1,13,5
COc1ccc(/C=N/NC(=O)c2nn(-c3ccc(C)c(C)c3)c(=O)c3ccccc23)cc1,28,/,0.033,0.8,27,22
Cc1ccc(C)c(Nc2nc(N)c3ccccc3n2)c1,98*,-1,-0.31,1,77,-1
Cc1ccc(C2C(C#N)=C(N)Oc3c2sc2ccccc32)o1 (configuration not stated),45,/,0.08,0.4,17,55*
Cc1ccc(N2C(=O)c3ccccc3C2Nc2cccnc2)nc1 (configuration not stated),69*,/,0.59,1,-7,4
O=C1CC2(CCCC2)CC(=O)N1CCCCN1CCN(c2ncccn2)CC1,60*,/,0.015,1,-2,3
CCC(CC)c1nnc(NC(=O)c2c(C)nn(Cc3ccccc3Cl)c2C)s1,13,/,-1.8,0.9,39,6
C/C=C/c1ccc(OCCOc2cc(C=O)ccc2OC)c(OC)c1,85*,/,-1.2,0.9,5,15
CCC(=O)Nc1ccc(-c2nnc(SCc3ccc(C(=O)Nc4nccs4)cc3)n2CC)cc1,-2,0.18,0.049,0.9,60*,8
O=C(CCC(=O)c1cccs1)Nc1ccc(F)c(F)c1F,3,-1.6,/,1.1,4,-6
CC(=O)Nc1ccc(NC(=O)CSc2nccn2Cc2ccccc2)cc1,-6,/,-1.9,0.8,11,22
Cc1cc(C)cc(NC(=O)CSc2ccc(-c3ccco3)nn2)c1,51*,/,-0.67,0.8,-10,17
CCCn1c(=O)c(C(=O)NCc2ccc(OC)c(OC)c2)c(O)c2ccccc21,-6,0.9,-0.67,0.9,-6,12
CC(C)OC(=O)COc1ccc(-c2ccccc2)cc1,-8,0.54,0.4,1,-9,3
C#CCOC(=O)CCCNc1ccc([N+](=O)[O-])cc1[N+](=O)[O-],-3,0.41,-0.48,0.9,-9,14
COc1ccc(S(=O)(=O)N2CCOCC2)cc1NC(=O)c1ccccc1-c1ccc(C(F)(F)F)cc1,12,0.5,-0.035,1,0,0
CC(=Nc1ccc(C)cc1)c1sc2ccccc2c1O,-3,/,1.1,0.8,8,17
COC(=O)Cc1c(O)ccn(CCc2ccccc2)c1=O,-5,0.41,-0.8,0.9,-8,6
CCOCCCNC(=O)c1cc2c(-c3ccc(Cl)cc3)nn(C)c2s1,7,/,/,0.8,14,23
